# Assay outcomes (PubChem BioAssay)
# In the library only some 2.9% were active in any assay of this set; here they are far more common.
# SIRT5 inh: blocks human SIRT5 desuccinylation of peptide. Q9NXA8. Purified SirT5, succinyl-peptide AMC, trypsin-coupled fluorescence. 1.1% of 330,000 active. inhibition, % at 15 µM; in the data active = inhibition above about 15%; inconclusive = no clear call, values can overlap the other calls
# Target sequence (Q9NXA8 whole entry, looked up): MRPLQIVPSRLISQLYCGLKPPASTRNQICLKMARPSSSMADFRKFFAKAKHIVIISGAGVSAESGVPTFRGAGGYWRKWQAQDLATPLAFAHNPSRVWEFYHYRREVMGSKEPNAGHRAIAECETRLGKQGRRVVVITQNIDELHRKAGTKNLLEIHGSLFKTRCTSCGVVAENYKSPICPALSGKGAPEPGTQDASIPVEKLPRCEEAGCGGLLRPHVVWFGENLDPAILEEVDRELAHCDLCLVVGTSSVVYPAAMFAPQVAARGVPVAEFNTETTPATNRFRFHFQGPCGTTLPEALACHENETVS
# DENV2 CPE rescue: DENV2-induced cell death inhibition; DENV2-infected cells, cytopathic effect rescue, plate reader; 1.7% of 350,000 active; CPE inhibition, % at 9.99 µM; in the data active = CPE inhibition above about 20%, passing the limit was not always enough; inconclusive = no clear call, values can overlap the other calls; tested in BHK-21 cells;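 also: 0% = median of neutral control wells and 100% = median of positive control wells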
# E-sel inducer: induces E-selectin expression in human endothelial cells; AID 686992; activation, % at 7.58 µM; P16581; HUVEC E-selectin immunofluorescence imaging; normalized: neutral wells 0, TNF-alpha wells 100; 0.37% of 260,000 active;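 active = mean E-selectin-positive cell signal at least 10% of the positive control, reached in at least 60% of replicates, without over 20% cell loss; inconclusive = no rule given, readout overlaps actives, possibly toxicity-flagged; inactive = the rest, including those meeting only one limit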
#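 material = human umbilical vein endothelial cells (HUVEC), E-selectin induction | quantity = 3,000 cells/well | medium = EGM-2 growth medium on 0.1% gelatin-coated wells | technique = immunofluorescence imaging | read-out basis = % PE-positive cells | control set = TNF-alpha positive control, DMSO neutral control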
# * hit, by the source's call; ? = inconclusive; nt = not tested or not shown; ! = not confirmed by another sample.
SMILES,SIRT5 inh,DENV2 CPE rescue,E-sel inducer
Cc1noc(C)c1NC(=O)N(C)C[C@@H]1Oc2ccc(NC(=O)c3ccncc3)cc2C(=O)N([C@@H](C)CO)C[C@@H]1C,11.2,5.4,-4.7
CCCC(=O)Nc1c(-c2cccc(C)c2)c(=O)c2ccccc2n1C,-1.3,-4.8,0.1
O=C(c1ccc(Br)cc1)c1cc2ccc(O)cc2oc1=O,2.8,-2.0,46.4*
COc1cc(/C=C2\C(=N)N3N=C(S(C)(=O)=O)SC3=NC2=O)cc(OC)c1OCCOc1cccc(C)c1,2.1,-2.5,nt
Cc1ccc(S(=O)(=O)N(C)C[C@@H]2OCCCC[C@H](C)Oc3ccc(NS(=O)(=O)c4ccc(Cl)cc4)cc3C(=O)N([C@H](C)CO)C[C@H]2C)cc1,20.7*,?,0.2
COc1ccc2c3c(n(C)c2c1)[C@H](CO)N(C(=O)c1cccnc1)CC31CN(S(C)(=O)=O)C1,-1.0,-4.6,0.1
Cc1cc(C(=O)CSc2ncnc3ccccc23)c(C)n1C1CC1,-0.6,28.0*,nt
C[C@@H]1CN([C@@H](C)CO)S(=O)(=O)c2ccc(C#Cc3ccc(F)cc3)cc2O[C@@H]1CN(C)C(=O)NC1CCCCC1,16.3*,8.4,0.4
C=CCOc1ccccc1CN1CCC(Cc2ccccc2)CC1,-0.7,23.6*,0.5
Cc1ccc(OCC(=O)NC2CC(C)(C)NC(C)(C)C2)c(C)c1,-3.7,-6.2,-0.1
Cc1ccc(S(=O)(=O)N2C[C@@H]3CCCC[C@@H]3[C@@H](C)[C@H]2c2cn(Cc3ccccc3)c3ccccc23)cc1,-2.6,-2.0,0.1
Cc1cc(C)cc(NC(=O)C2CC(=O)n3ncnc3N2)c1 (configuration not stated),-0.7,-0.4,-0.5
O=C(Nc1ccccc1)P(=O)(O)c1ccccc1,nt,9.9,-0.3
COc1ccccc1NC(=O)Nc1ccc2c(c1)C(=O)N(C)C[C@@H](OC)[C@@H](C)CN[C@H](C)CO2,-0.5,-0.6,-0.1
C(=C\c1sc(Nc2ccccc2)n[n+]1-c1ccccc1)/c1ccccc1,nt,52.2*,0.0
CC(=O)Nc1cccc(OCCCNC(=O)c2ccc(F)cc2)c1,-0.9,9.0,-0.2
CCOC(=O)C1=C(CS(=O)(=O)c2ccc(C)cc2)NC(=O)NC1c1ccc(O)c(OC)c1 (configuration not stated),-0.2,0.5,-0.3
O=C(N[C@H]1CC[C@H](CCNS(=O)(=O)c2ccc(Cl)cc2)O[C@@H]1CO)c1cnccn1,-1.7,49.0*,-0.6
Cc1cc(/C=N/NC(=O)C(O)(c2ccccc2)c2ccccc2)c(C)n1-c1cccc(C(=O)O)c1,10.6,7.8,3.4
COc1ccc(S(=O)(=O)Nc2ccc3c(c2)C(=O)N([C@@H](C)CO)C[C@H](C)[C@@H](CN(C)C(=O)Nc2cccc4ccccc24)O3)cc1,1.8,3.4,80.3*
COc1ccc(S(=O)(=O)Nc2cccc3c2O[C@@H](CN(C)C(=O)Nc2ccc4c(c2)OCO4)[C@@H](C)CN([C@H](C)CO)C3=O)cc1,3.3,21.4*,?
CN(C)C(=O)c1cccc(-c2ccccc2[C@H]2[C@@H](C#N)N(C(=O)C3CC3)[C@@H]2CO)c1,29.4*,69.4*,0.0
COCc1ccc(C(=O)NC(C)c2cnn(-c3ccccc3C)c2C)o1 (configuration not stated),-7.6,0.0,-0.1
O=C(C1CCC1)N1C[C@H]2[C@@H](c3ccccc31)[C@H](CO)N2C(=O)Cc1ccccn1,4.6,32.8*,0.0
COC(=O)N1C(=O)[C@](c2ccc(OC)cc2)(C(C)C)N1C(=O)OC,-1.6,-4.9,1.0
SMILES,SIRT5 inh,DENV2 CPE rescue,E-sel inducer
Cc1c(Cl)cccc1NC(=S)NCCc1ccc(Cl)cc1,2.3,4.1,nt
O=C(CNC(=O)c1cccc(F)c1)OCC(=O)N1CCN(C(=O)c2ccco2)CC1,29.0*,-0.9,nt
C[C@H]1CN([C@@H](C)CO)S(=O)(=O)c2ccc(C#Cc3cccc(F)c3)cc2O[C@H]1CN(C)C(=O)NC1CCCCC1,15.0,7.0,6.2
COCCNC(=O)C(=O)NCC1CCCN1S(=O)(=O)c1cccs1 (configuration not stated),nt,2.0,nt
COc1ccccc1CCNC(=O)CC1C(=O)NCCN1CCCc1ccccc1 (configuration not stated),-1.1,6.6,nt
CC(C)C1Cc2nc(Cl)c(C#N)cc2CO1 (configuration not stated),-1.9,?,nt
O=C1Cn2nnc(-c3ccccc3)c2C2c3cc(Br)ccc3CCN12 (configuration not stated),0.9,2.6,0.0
Cc1ccccc1C(=O)O/N=C(\N)Cc1cccs1,0.1,-1.6,0.7
Cc1oc(-c2ccccc2)nc1C(=O)OCC(=O)NCc1ccc(F)cc1,nt,-11.3,-0.7
Cc1cccc(OCC(=O)OCC(=O)N2CCN(C(=O)c3ccco3)CC2)c1C,5.4,-3.9,0.1
CCN1CCN(S(=O)(=O)c2ccc3[nH]c(=O)oc3c2)CC1,-0.6,1.6,-0.1
COc1ccc(S(=O)(=O)Nc2ccc3c(c2)CC(=O)N([C@@H](C)CO)C[C@@H](C)[C@@H](CN(C)C(=O)NC2CCCCC2)O3)cc1,1.4,1.8,74.2*
Cc1ccc(S(N)(=O)=O)cc1NC(=O)/C=C/c1ccc2c(c1)OCO2,0.6,-2.7,8.1
Cc1noc(C)c1NC(=O)Nc1ccc2c(c1)C(=O)N([C@H](C)CO)C[C@H](C)[C@@H](CN(C)S(=O)(=O)c1ccc(F)cc1)O2,5.3,13.7,0.0
O=C(NN=Cc1c[nH]c2ccccc12)NN=Cc1c[nH]c2ccccc12,nt,-0.1,-0.1
Cc1ccc(S(=O)(=O)Nc2cccc3c2O[C@@H](CN(C)C(=O)Nc2ccc4c(c2)OCO4)[C@@H](C)CN([C@H](C)CO)C3=O)cc1,7.1,22.2*,-0.3
C[C@@H]1CN([C@@H](C)CO)C(=O)Cc2cc(NS(=O)(=O)c3ccccc3)ccc2O[C@@H]1CN(C)C(=O)Nc1ccc2c(c1)OCO2,nt,nt,0.1
C/C=C/c1ccc(C2[C@@H]3CN(C(=O)Nc4ccc(C(F)(F)F)cc4)C[C@H]2N3)cc1 (some centres not stated),nt,41.4*!,-0.1
CN1CCN(C(=O)C[C@@H]2CC[C@@H]3[C@@H](COc4ccc(NC(=O)C5CCCC5)cc4C(=O)N3C)O2)CC1,-2.0,?,-0.1
O=c1n(Cc2ccc(F)cc2)nc2n1-c1ccccc1SC2,2.0,-8.5,-0.1
CCC(=O)N1CC[C@@H]2[C@H](CO)Nc3ccc(-c4cccc(C#N)c4)cc3[C@@H]21,nt,137.0*,0.1
